Here are results for four compounds from ChEMBL document CHEMBL2331206, “Genomics-guided discovery of thailanstatins A, B, and C As pre-mRNA splicing inhibitors and antiproliferative agents from Burkholderia thailandensis MSMB43” (J Nat Prod, 2013).

Data set [1] has as its system HEK293. Description: Inhibition of Pre-mRNA splicing in human HEK293 cells using biotin-labeled Ad2 pre-mRNA by exonjunction complex (EJC) immunoprecipitation assay.
Another data set relates to SK-OV-3. The data set can be described thus: Antiproliferative activity against human SKOV3 cells assessed as growth inhibition measured after 48 hrs by MTT assay. The note with it: SK-OV-3, 48 h. It is filed as functional. An outline of the steps:
(§1)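 Cells seeded at 10,000 or 15,000 per well, incubated overnight at 37 °C, then exposed to serial three-fold dilutions of compound (10 mM DMSO stocks) for 48 h at 37 °C. MTT added for 4 h at 37 °C, absorbance read at 570 and 690 nm. Viability = 100×(T−T0)/(C−T0) versus vehicle. Triplicate wells; GI50 from log concentration versus normalized viability.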
(In general: Tetrazolium assays rely on reduction of a dye to a coloured formazan, in cell work by metabolically active cells.)

Another data set concerns MDA-MB-231. Description: Antiproliferative activity against human MDA-MB-231 cells assessed as growth inhibition measured after 48 hrs by MTT assay. It is filed as functional. To be noted: MDA-MB-231, 48 h. An outline of the steps:
as §1

The test system of another data set is DU-145. The data set can be described thus: Antiproliferative activity against human DU145 cells assessed as growth inhibition measured after 48 hrs by MTT assay. To be noted: DU-145, 48 h. It is filed as functional. An outline of the steps: as §1
The nature of data set [2]: Antiproliferative activity against human NCI-H232A cells assessed as growth inhibition measured after 48 hrs by MTT assay. Type of data set: functional. An outline of the steps: as §1
The nature of data set [3]: Stability of the compound in phosphate buffer assessed as compound remaining after 8 to 78 hrs at pH 7.4 at 37 degC by HPLC. It is filed as physicochemical. An outline of the steps: (§2)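 Compound (10 µL of 10 mM DMSO stock) added to 10 mL phosphate buffer pH 7.4 containing benzoic acid and DMSO, sealed and held at 37 °C. Samples (20 µL) analysed by reverse-phase C18 HPLC at multiple time points; half-life determined from remaining compound.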

Data set [4] in a line: Stability of the compound in phosphate buffer at pH 7.4 at 37 degC by HPLC. It is filed as physicochemical. An outline of the steps:
as §2

Data set [5] concerns HEK293. The data set can be described thus: Inhibition of Pre-mRNA splicing in human HEK293 cells using p32-labeled CDC14-15 pre-mRNA by exonjunction complex (EJC) immunoprecipitation assay. Type of data set: functional, cell-based.
Data set [6] is described as follows: Stability of the compound in phosphate buffer at pH 7 at 37 degC by HPLC. It is filed as physicochemical.

`CC(=O)O[C@@H](C)/C=C\C(=O)N[C@@H]1C[C@H](C)[C@H](C/C=C(C)/C=C/[C@H]2O[C@H](CC(=O)O)C[C@@]3(CO3)[C@@H]2O)O[C@@H]1C` [THAILANSTATIN A]: in the data set on HEK293 [1], half-maximal inhibition (IC50) required 650 nM. The GI50 (usually the concentration at which growth is held to half of that of the control) came to 2.69 nM in the data set on SK-OV-3, 2.58 nM with MDA-MB-231, 1.11 nM in the data set on DU-145 and 2.26 nM in data set [2]. In addition, the Stability in data set [3] is 65%. In [4], the half-life (as a rule, the time needed for the level to fall by half in the phase considered) was greater than 78 h.
Take `CC(=O)O[C@@H](C)/C=C\C(=O)N[C@@H]1C[C@H](C)[C@H](C/C=C(C)/C=C/[C@H]2O[C@H](CC(=O)O)C[C@@](O)(CCl)[C@@H]2O)O[C@@H]1C` [THAILANSTATIN B]: in the data set on HEK293 [1], half-maximal inhibition (IC50) was put at 6180 nM. The GI50 in the data set on SK-OV-3 stood at 4.94 nM; in the data set on MDA-MB-231, 6.22 nM; with DU-145, 3 nM; in data set [2], 2.5 nM. The compound further showed a half-life in data set [4] of 19 h.
Take `CC(/C=C/[C@H]1O[C@H](CC(=O)O)C[C@@](O)(CCl)[C@@H]1O)=C\C[C@@H]1O[C@H](C)[C@H](NC(=O)/C=C\[C@H](C)OC(=O)C(C)C)C[C@@H]1C` [THAILANSTATIN C]: in the data set on HEK293 [1], the IC50 (usually the concentration at which inhibition is half-maximal) worked out at 6840 nM. Moreover, the GI50 in the data set on SK-OV-3 worked out at 5.57 nM; in the data set on MDA-MB-231, 8.82 nM; with DU-145, 2.98 nM; in data set [2], 3.67 nM. Further, in data set [4], the half-life is 25 h.
For `CC(=O)O[C@@H](C)/C=C\C(=O)N[C@@H]1C[C@H](C)[C@H](C/C=C(C)/C=C/[C@H]2O[C@](C)(O)C[C@@]3(CO3)[C@@H]2O)O[C@@H]1C`, in the data set with HEK293 [1], 580 nM corresponded to half-maximal inhibition (IC50). Also, the GI50 worked out at 1.06 nM in the data set on SK-OV-3, 2.1 nM in the data set with MDA-MB-231, 1.05 nM with DU-145 and 1.94 nM in [2]. For the same compound, in the data set with HEK293 [5], the inhibition entry is “Dose-dependent effect”. Further, the Stability in [3] was found to be 38%. Further, the figures for the half-life in data set [4] and in data set [6] were 8 h and 4 h, respectively.
